By inhibition is commonly meant the change of the read-out against control, counted positive when it falls.

Test [1] has as its target T1, Prostaglandin E synthase (Mus musculus) (UniProt Q9JM51).
T1 sequence (whole entry): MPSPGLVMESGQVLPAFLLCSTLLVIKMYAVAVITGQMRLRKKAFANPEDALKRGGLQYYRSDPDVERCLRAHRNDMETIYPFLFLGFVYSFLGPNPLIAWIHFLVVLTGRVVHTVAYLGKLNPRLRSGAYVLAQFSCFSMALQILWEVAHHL
In words: Inhibition of mPGES-1 derived from LPS stimulated mouse RAW264.7 cells microsomal fraction using PGH2 as substrate at 1 uM preincubated for 30 mins prior to substrate addition measured after 1 min by LC-MS/MS analysis relative to control. In a few lines: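 Microsomes came from RAW 264.7 cells stimulated with LPS for 16 h. They were prepared by sonication and ultracentrifugation in 0.1 M potassium phosphate, pH 7.4, with GSH and protease inhibitors, and resuspended with 2.5 mM GSH; protein was measured by Bradford. Compound was tested at the stated final concentration. PGE₂ was quantified by LC-MS/MS after solid-phase extraction with PGE₂-d₄/PGD₂-d₄ standards; SEM, n ≥ 3.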

Test [2] concerns the target Prostaglandin G/H synthase 1 (Homo sapiens) (UniProt P23219). In words: Inhibition of COX1 in human whole blood assessed as residual TXB2 level at 10 uM after 1 hr by LC-MS/MS analysis relative to control. In a few lines:
(§1)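 Human venous blood was drawn without additives, and compound was added. Samples clotted at 37 °C for 1 h; negative controls were chilled on ice at once. After 5 min on ice, plasma was separated at 4 °C. It was mixed with H₃PO₄, EDTA, BHT and deuterated internal standards, then put through solid-phase extraction. TXB₂ and PGD₂ were measured by LC-MS/MS, relative to vehicle-treated blood.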

Test [3] shares this target. In words: Inhibition of COX1 in human whole blood assessed as residual PGD2 level at 10 uM after 1 hr by LC-MS/MS analysis relative to control. In a few lines:
as §1

For test [4], the target named is T2, Prostaglandin G/H synthase 2 (Homo sapiens) (UniProt P35354).
T2 sequence (whole entry): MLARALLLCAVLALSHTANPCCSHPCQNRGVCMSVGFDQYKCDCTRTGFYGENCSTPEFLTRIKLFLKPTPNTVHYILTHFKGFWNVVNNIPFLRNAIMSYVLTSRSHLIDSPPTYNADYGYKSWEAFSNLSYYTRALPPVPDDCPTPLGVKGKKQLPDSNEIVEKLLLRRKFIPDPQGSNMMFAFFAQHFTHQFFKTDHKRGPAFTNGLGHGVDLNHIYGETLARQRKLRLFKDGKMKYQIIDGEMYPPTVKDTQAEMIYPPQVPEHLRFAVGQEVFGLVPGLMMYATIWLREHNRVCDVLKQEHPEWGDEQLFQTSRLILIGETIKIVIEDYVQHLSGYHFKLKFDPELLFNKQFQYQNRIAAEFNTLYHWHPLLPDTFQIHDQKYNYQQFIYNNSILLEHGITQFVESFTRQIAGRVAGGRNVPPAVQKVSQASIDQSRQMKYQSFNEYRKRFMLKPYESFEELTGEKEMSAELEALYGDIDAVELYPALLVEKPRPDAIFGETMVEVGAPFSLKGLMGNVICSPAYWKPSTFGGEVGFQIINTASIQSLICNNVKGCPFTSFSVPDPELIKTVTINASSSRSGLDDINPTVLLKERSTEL
As to the kind of experiment: Inhibition of COX2 in LPS-stimulated human whole blood assessed as residual PGF2alpha level at 100 uM preincubated for 15 mins prior to LPS-stimulation measured after 24 hrs by LC-MS/MS analysis relative to control. In a few lines:
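Human whole blood received compound in DMSO plus acetylsalicylic acid (10 μg/mL) to block COX-1, 15 min at 37 °C. LPS (10 μg/mL final) in autologous plasma was added to induce COX-2/mPGES-1, and blood was incubated 24 h at 37 °C. Samples were chilled on ice 5 min, and plasma prostaglandins were extracted by solid-phase extraction and quantified by LC-MS/MS. Values are relative to vehicle.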

Test [5] deals with T3, 5-lipoxygenase/FLAP (Homo sapiens) (UniProt P09917+P20292). In words: Inhibition of 5-lipoxygenase/FLAP in calcium ionophore-stimulated human whole blood assessed as 5(s)HETE level at 10 uM preincubated for 15 mins prior to calcium ionophore-stimulation measured after 15 mins by LC-MS/MS analysis. On the set-up: scale not given: the % may be the effect or the level left. The test is classed as protein-complex assay. In a few lines: (§2)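 Heparinized human whole blood (500 μL) was preincubated with compound for 15 min at 37 °C. It was then stimulated with 20 μM calcium ionophore A23187 in autologous plasma for 15 min at 37 °C and chilled on ice for 5 min. Plasma was collected by centrifugation at 4 °C. Eicosanoids were recovered by liquid–liquid extraction with deuterated internal standards and quantified by LC-MS/MS (MRM). Levels are relative to vehicle-treated blood.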

Test [6] addresses T3, 5-lipoxygenase/FLAP (Homo sapiens). In words: Inhibition of 5-lipoxygenase/FLAP in calcium ionophore-stimulated human whole blood assessed as residual (+/-)11HETE level at 10 uM preincubated for 15 mins prior to calcium ionophore-stimulation measured after 15 mins by LC-MS/MS analysis. Type of test: protein-complex assay. In a few lines:
as §2

Test [7] shares this target. In words: Inhibition of 5-lipoxygenase/FLAP in calcium ionophore-stimulated human whole blood assessed as residual 12(s)HETE level at 10 uM preincubated for 15 mins prior to calcium ionophore-stimulation measured after 15 mins by LC-MS/MS analysis. The test is classed as protein-complex assay. In a few lines:
as §2

For test [8], the target named is T4, Prostaglandin E synthase (Homo sapiens) (UniProt O14684).
T4 sequence (whole entry): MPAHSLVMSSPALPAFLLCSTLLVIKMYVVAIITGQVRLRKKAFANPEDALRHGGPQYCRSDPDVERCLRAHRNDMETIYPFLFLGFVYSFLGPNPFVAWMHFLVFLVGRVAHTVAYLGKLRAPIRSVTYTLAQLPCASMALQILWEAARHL
As to the kind of experiment: Inhibition of mPGES-1 in IL1beta and TNFalpha-stimulated human HeLa cells assessed as PGE2 level after 24 hrs by LC-MS/MS analysis. The test is classed as cell-based. In a few lines: (§3)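 HeLa cells (2 × 10⁴) were grown 24 h at 37 °C. The medium was then replaced with IL-1β (1 ng/mL) + TNFα (5 ng/mL), or PBS for unstimulated controls, together with compound at 1, 10 or 100 μM, or DMSO, for 24 h at 37 °C. Supernatant PGE₂ was quantified by LC-MS/MS after solid-phase extraction with deuterated standards. Inhibition is percent of DMSO control corrected for unstimulated background, SEM, n ≥ 3.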

Test [9] has as its target T4, Prostaglandin E synthase (Homo sapiens). In words: Inhibition of mPGES-1 in IL1beta and TNFalpha-stimulated human HeLa cells assessed as PGE2 level at 10 uM after 24 hrs by LC-MS/MS analysis relative to control. The test is classed as cell-based. In a few lines: as §3
The target of test [10] is T1, Prostaglandin E synthase (Mus musculus). As to the kind of experiment: Inhibition of mPGES-1 derived from LPS stimulated mouse NIH3T3 cells microsomal fraction using PGH2 as substrate at 1 uM preincubated for 30 mins prior to substrate addition measured after 1 min by LC-MS/MS analysis relative to control.
For test [11], the target named is T4, Prostaglandin E synthase (Homo sapiens). In words: Inhibition of mPGES-1 in IL1beta and TNFalpha-stimulated human HeLa cells assessed as PGE2 level at 1 uM after 24 hrs by LC-MS/MS analysis relative to isolated enzyme.

The structures appear in SMILES notation.

Prostaglandin G/H synthase 1 (Homo sapiens), sequence (P23219 whole entry): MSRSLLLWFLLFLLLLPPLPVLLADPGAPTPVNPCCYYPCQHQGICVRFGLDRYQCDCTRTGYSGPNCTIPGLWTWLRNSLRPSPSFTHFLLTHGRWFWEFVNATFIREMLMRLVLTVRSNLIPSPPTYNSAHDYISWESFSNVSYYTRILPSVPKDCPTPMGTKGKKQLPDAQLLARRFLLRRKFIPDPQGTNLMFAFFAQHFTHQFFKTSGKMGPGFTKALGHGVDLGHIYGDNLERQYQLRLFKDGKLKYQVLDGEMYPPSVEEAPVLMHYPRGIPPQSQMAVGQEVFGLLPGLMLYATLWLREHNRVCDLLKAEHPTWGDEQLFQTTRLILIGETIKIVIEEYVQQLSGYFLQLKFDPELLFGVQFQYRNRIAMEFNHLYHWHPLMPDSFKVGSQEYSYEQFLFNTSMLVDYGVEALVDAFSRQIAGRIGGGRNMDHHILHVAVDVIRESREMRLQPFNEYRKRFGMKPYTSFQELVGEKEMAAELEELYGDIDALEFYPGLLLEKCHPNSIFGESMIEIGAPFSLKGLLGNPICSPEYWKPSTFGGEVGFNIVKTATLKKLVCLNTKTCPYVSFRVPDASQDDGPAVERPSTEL

With `CCCc1nc2ccc(NC(=O)c3c(F)cccc3Cl)cc2c(=O)n1Cc1cccc(Cl)c1`, the inhibition in [1] was -8.7%; in [8], “Dose-dependent effect”. The Activity in [2] came to 84.4%; in test [3], 89.4%; in test [4] it was 97%; in test [5], 92.1%; in [6], 123%; in [7], 123%.
As to `CCCc1nc2ccc(NC(=O)c3ccccc3Cl)cc2c(=O)n1Cc1ccc(-c2cccc(OC)c2)cc1`, the inhibition in test [1] was 15.3%; in test [9] it was 97%; in test [10], 4.6%; in test [8], “Dose-dependent effect”. For the same molecule, the Activity worked out at 89% in test [2]; 91.7% in test [3]; 92.5% in test [4]; 67.8% in [5]; 77% in test [6]; 85.5% in test [7]. In addition, the potency shift in [11] turned out to be 28%.
As to `CCCc1nc2ccc(NC(=O)c3ccccc3Cl)cc2c(=O)n1Cc1ccc(-c2ccc(Cl)cc2)cc1`, the inhibition in test [1] is 12.4%; in test [10], 17.1%; in test [8], “Dose-dependent effect”. Also, the Activity stood at 97.3% in test [2]; 96.1% in test [3]; 234% in test [4]; 157% in test [5]; 85.2% in [6]; 93.2% in test [7].
On to `CCCc1nc2ccc(NC(=O)c3ccccc3Cl)cc2c(=O)n1Cc1ccc(-c2cccc(Cl)c2)cc1`, for which the inhibition in [1] is 8.4%; in test [10], 10.7%; in [8], “Dose-dependent effect”. Also, the Activity worked out at 90% in [2]; 98.5% in [3]; 94.2% in test [4]; 79% in test [5]; 76.8% in test [6]; 80% in [7].
Take `CCCc1nc2ccc(NC(=O)c3ccccc3Cl)cc2c(=O)n1Cc1cccc(Cl)c1`: the values for the inhibition in test [1], in [10] and in test [8] were 9.5%, -0.8% and “Dose-dependent effect”, respectively. In addition, the Activity in test [2] was 90.4%; in test [3] it was 86.5%; in test [4] it was 81.3%; in [5], 92%; in [6], 71.6%; in [7], 92.8%.
As for `CCCc1nc2ccc(NC(=O)c3ccccc3Cl)cc2c(=O)n1Cc1ccc(-c2ccccc2)cc1`, the inhibition is 11.8% in test [1], 70% in test [9], 20.3% in test [10] and “Dose-dependent effect” in [8]. Also, the Activity in test [2] was determined as 86.4%; in [3], 84.9%; in [4], 92.6%; in [5], 74.8%; in test [6] it was 84.8%; in test [7], 110%.
For the molecule `CCCc1nc2ccc(NC(=O)c3ccccc3C)cc2c(=O)n1Cc1cccc(Cl)c1`, the inhibition was 6% in test [1], 0.9% in [10] and “Dose-dependent effect” in [8]. In addition, the Activity amounted to 81.9% in test [2]; 128% in test [3]; 93.8% in test [4]; 74.4% in test [5]; 86.5% in test [6]; 88.9% in test [7].

(Values after ChEMBL document CHEMBL2046422, “Structure-activity relationship of nonacidic quinazolinone inhibitors of human microsomal prostaglandin synthase 1 (mPGES 1)” (J Med Chem, 2012).)
